An excerpt weighted towards active compounds, which were near 4.5% of everything screened.
RGS4 inh: human RGS4 inhibition | HEK293 M3R/RGS4 inducible, Fluo-4 calcium flux; active compounds read high; triggered by carbachol at its EC20 | AID 463165 | B-score at 10 µM | actives 0.45% (n = 310,000);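 active means B-score, a plate-corrected calcium signal, over three deviations above library mean, with baseline fluorescence within five deviations of library mean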;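 further: RGS4 expression induced by doxycycline in cells with stable M3 receptor; B-score is computed from the integrated fluorescence ratio over baseline after carbachol; higher B-score means a larger calcium signal and so more RGS4 inhibition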
MrgX1 antag: antagonists of human MrgX1 receptor. AID 588676. MRGX1-HEK293 calcium flux, Fluo-4, BAM8-22 antagonism; active compounds read low. actives 1.3% (n = 310,000). B-score at 10 µM;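 active means calcium-response B-score plate-corrected more than 3 library SD below zero, starting fluorescence within 5 deviations, no agonist response on first addition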;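 further: peak minus trough fluorescence over baseline after final BAM8-22 challenge near maximal dose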
Target sequence (Q96LB2 whole entry, looked up): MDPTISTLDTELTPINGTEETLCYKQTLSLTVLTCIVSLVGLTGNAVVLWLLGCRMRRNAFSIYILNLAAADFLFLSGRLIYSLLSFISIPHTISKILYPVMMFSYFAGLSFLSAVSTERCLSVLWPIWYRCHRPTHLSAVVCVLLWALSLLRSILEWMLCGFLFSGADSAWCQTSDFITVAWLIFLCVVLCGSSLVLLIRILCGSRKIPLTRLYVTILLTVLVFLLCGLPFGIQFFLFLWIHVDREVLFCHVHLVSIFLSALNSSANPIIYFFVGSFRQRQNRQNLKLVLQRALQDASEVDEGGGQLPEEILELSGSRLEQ
MrgX1 PAM: human MrgX1 positive allosteric modulation, primary screen. B-score at 10 µM. Q96LB2. AID 588675. actives 0.63% (n = 310,000). MrgX1-HEK293, Fluo-4 calcium flux, FDSS; active compounds read high;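 active means plate-corrected calcium response at least 3 library SD above typical, normal starting fluorescence, not activating the receptor alone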;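 further: compound read alongside a low EC10 to EC30 dose of BAM8-22 agonist; peak minus trough fluorescence over baseline measured at the second addition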
RGS4 act: RGS4 potentiation or activation; HEK293 M3R/inducible RGS4, carbachol calcium flux Fluo4; active compounds read low; B-score at 10 µM; actives 0.92% (n = 310,000);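 active means B-score of the integrated calcium signal more than 4 SD below the library mean, with starting fluorescence not abnormally high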;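 further: negative B-score means reduced calcium response which marks RGS4 activation or potentiation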
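Material: Inducible-RGS4 HEK293 cells carrying M3 receptor; also added: carbachol at ECmax as muscarinic agonist stimulus; incubation: compound preincubation 20 min at room temperature before agonist; signal: Fluo4-AM (2 µM) calcium-flux fluorescence, kinetic read; measure: integrated calcium ratio converted to B score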
MrgX1 ag: human MrgX1 receptor agonism, primary screen; MrgX1-HEK293 cells, Fluo-4 calcium fluorescence, agonist mode; active compounds read high; B-score at 10 µM; actives 0.44% (n = 310,000);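 active means calcium response B-score plate-corrected fluorescence ratio at least 3 library SD, with starting fluorescence B-score inside 5 SD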
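Assay system: MrgX1-expressing HEK293 cells / Amount: fifteen thousand cells per well / Doses: test compound in the initial addition of three / Timing: cells plated overnight, dye loaded 0.5 h 37 °C, 0.5 h room temperature / Technique: kinetic calcium dye fluorescence, Fluo-4 NW / Control set: positive and negative controls per plate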
PHOSPHO1 block: inhibitors of human PHOSPHO1 phosphatase; inhibition, % at 13.3 µM; actives 1.1% (n = 290,000); recombinant PHOSPHO1, absorbance phosphatase assay; Q8TCT1; in the data active means inhibition above about 60%
* marks the source's active call; other numbers are inactive results.

Screening Nc1c(C(=O)N/N=C/c2ccc(F)cc2)oc2nc(-c3ccccc3)cc(-c3ccco3)c12 returned RGS4 inh inactive, MrgX1 antag -5.4*, MrgX1 PAM inactive, RGS4 act inactive, MrgX1 ag inactive and PHOSPHO1 block 27.
For CCOC(=O)C1(Cc2cccc(F)c2)CCN(C(=O)c2ccoc2C)CC1 the results were RGS4 inh inactive, MrgX1 antag inactive, MrgX1 PAM inactive, RGS4 act inactive, MrgX1 ag inactive and PHOSPHO1 block 63*.
`O=C(CNC(=O)c1ccccc1)NCc1ccc(Cl)cc1` gave RGS4 inh inactive, MrgX1 antag inactive, MrgX1 PAM inactive, RGS4 act inactive, MrgX1 ag inactive and PHOSPHO1 block 34.
Screening COc1ccccc1OCCn1cc(C(=O)c2ccco2)c2ccccc21 returned RGS4 inh inactive, MrgX1 antag inactive, MrgX1 PAM inactive, RGS4 act -7.4*, MrgX1 ag inactive and PHOSPHO1 block -2.
CC(C)CSC1=NSC2=NC(=O)/C(=C\c3ccccc3)C(=N)N12 was read as RGS4 inh inactive, MrgX1 antag inactive, MrgX1 PAM inactive, RGS4 act inactive, MrgX1 ag 27* and PHOSPHO1 block -3.
Screening O=C(O)c1ccc(CNC(=O)c2ccccc2NC(=O)c2cccc([N+](=O)[O-])c2)cc1 returned RGS4 inh inactive, MrgX1 antag inactive, MrgX1 PAM inactive, RGS4 act inactive, MrgX1 ag inactive and PHOSPHO1 block -23.
For CCc1cccc(CC)c1NC(=S)N(CCN(C)C)C(C)c1cccnc1 (stereo not drawn) the results were RGS4 inh inactive, MrgX1 antag inactive, MrgX1 PAM inactive, RGS4 act inactive, MrgX1 ag inactive and PHOSPHO1 block 18.
Screening COc1cc(/C=N/NC(=O)COc2ccc(C)cc2)ccc1OC(=O)c1cccs1 returned RGS4 inh inactive, MrgX1 antag inactive, MrgX1 PAM inactive, RGS4 act inactive, MrgX1 ag inactive and PHOSPHO1 block -18.
For CCN(CC)c1ccc(/C=C(\C#N)C(=O)c2ccc(Br)cc2)cc1 the results were RGS4 inh inactive, MrgX1 antag inactive, MrgX1 PAM inactive, RGS4 act inactive, MrgX1 ag 30* and PHOSPHO1 block 6.
`CCOC(=O)N1CCN(C(=O)CSCC(=O)Nc2nc(-c3ccc(-c4ccccc4)cc3)cs2)CC1` gave RGS4 inh inactive, MrgX1 antag -6.4*, MrgX1 PAM inactive, RGS4 act inactive, MrgX1 ag inactive and PHOSPHO1 block -18.
For CC(=O)N1CCOc2ccc(S(=O)(=O)NCc3ccc(C)cc3)cc21 the results were RGS4 inh inactive, MrgX1 antag inactive, MrgX1 PAM inactive, RGS4 act inactive, MrgX1 ag inactive and PHOSPHO1 block 26.
Screening c1ccc(Nc2ncnc3sc4c(c23)CCC4)cc1 returned RGS4 inh inactive, MrgX1 antag inactive, MrgX1 PAM inactive, RGS4 act inactive, MrgX1 ag inactive and PHOSPHO1 block 12.
`Cc1ccc2sc(N(CCCN(C)C)C(=O)c3ccc(S(=O)(=O)N(C)C4CCCCC4)cc3)nc2c1C` gave RGS4 inh inactive, MrgX1 antag inactive, MrgX1 PAM inactive, RGS4 act inactive and MrgX1 ag inactive.
Screening O=C(Nc1nnc(SCc2ccc(F)cc2)s1)c1ccc2c(c1)C(=O)N(c1ccccc1Cl)C2=O returned RGS4 inh inactive, MrgX1 antag inactive, MrgX1 PAM inactive, RGS4 act inactive, MrgX1 ag inactive and PHOSPHO1 block 18.
For O=C(CN1C(=O)/C(=C/c2ccccc2Cl)SC1=S)NC1C=CS(=O)(=O)C1 (stereo not drawn) the results were RGS4 inh inactive, MrgX1 antag inactive, MrgX1 PAM inactive, RGS4 act inactive, MrgX1 ag inactive and PHOSPHO1 block 75*.
`CCCc1cc(=O)oc2cc(OC(=O)CN3C(=O)NC4(CCCC4)C3=O)ccc12` gave RGS4 inh inactive, MrgX1 antag -8.6*, MrgX1 PAM inactive, RGS4 act inactive and MrgX1 ag inactive.

Assay outcomes: PubChem BioAssay, several laboratories
